One test concerns the target T1, Estrogen receptor (Homo sapiens, UniProt P03372).
T1 sequence (P03372 whole entry): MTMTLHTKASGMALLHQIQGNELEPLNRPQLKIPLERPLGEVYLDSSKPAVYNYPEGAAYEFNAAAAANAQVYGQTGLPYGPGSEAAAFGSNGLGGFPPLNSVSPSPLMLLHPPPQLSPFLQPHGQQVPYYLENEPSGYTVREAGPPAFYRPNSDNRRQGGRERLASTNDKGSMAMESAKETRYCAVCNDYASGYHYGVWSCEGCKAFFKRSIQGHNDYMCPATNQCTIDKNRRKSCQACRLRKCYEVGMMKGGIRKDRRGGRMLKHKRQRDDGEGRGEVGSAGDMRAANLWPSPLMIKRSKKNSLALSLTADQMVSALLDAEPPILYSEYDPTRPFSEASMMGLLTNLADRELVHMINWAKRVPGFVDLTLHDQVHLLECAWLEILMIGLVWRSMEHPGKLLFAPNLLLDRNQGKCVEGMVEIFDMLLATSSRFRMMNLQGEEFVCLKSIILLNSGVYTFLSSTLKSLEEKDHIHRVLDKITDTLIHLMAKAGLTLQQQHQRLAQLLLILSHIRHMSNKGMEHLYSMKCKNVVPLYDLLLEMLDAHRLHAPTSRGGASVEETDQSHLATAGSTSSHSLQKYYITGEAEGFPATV
The test is described as follows: Binding affinity against human estrogen receptor alpha.

The target in the next test is Estrogen receptor beta (Homo sapiens, UniProt Q92731). The test is described as follows: Binding affinity against human estrogen receptor beta. In a few lines:
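Competitive binding to human ERβ, reported as Ki (nM). Compounds generally run in duplicate; minimum significant ratio for the binding assay is 2-fold.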

Test [1] has as its system Rattus norvegicus. Kind of test: Bone density at proximal metaphysis of excised femur in ovariectomized (OVX) rats at 10.00 mg/kg dose. The format is functional. In outline:
(§1)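 Six-month-old ovariectomized rats were dosed orally for 5 weeks. Bone density was measured at the proximal metaphysis of the excised femur. Percent protection was calculated for each animal as (BMD test − BMD OVX)/(BMD sham − BMD OVX) × 100. Statistics used one-way ANOVA with p < 0.05.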

The species named for test [2] is Rattus norvegicus. Kind of test: Effective dose in rat. It is filed as functional.
Test [3] deals with Rattus norvegicus. Kind of test: Bone density at proximal metaphysis of excised femur in ovariectomized (OVX) rats at 1.00 mg/kg dose. It is filed as functional. In outline: as §1
Test [4] has as its system Rattus norvegicus. Kind of test: Bone density at proximal metaphysis of excised femur in ovariectomized (OVX) rats at 0.1 mg/kg dose. It is filed as functional. In a few lines: as §1
The subject of test [5] is Rattus norvegicus. Kind of test: (§2) Percent decrease in serum cholesterol in ovariectomized (OVX) rats at 10 mg/kg dose. The format is functional. In outline: (§3)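 Six-month-old ovariectomized rats were dosed orally for 5 weeks, and total serum cholesterol was measured against OVX controls. Groups were compared by one-way ANOVA with p < 0.05.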
Test [6] relates to Rattus norvegicus. The test is described as follows: (§4) Percent decrease in serum cholesterol in ovariectomized (OVX) rats at 0.10 mg/kg dose. The format is functional. Conditions: dose 0.1 mg/kg. In outline: as §3
Test [7] deals with Rattus norvegicus. Kind of test: Bone density at proximal metaphysis of excised femur in ovariectomized (OVX) rats at 0.01 mg/kg dose. It is filed as functional. In a few lines:
as §1

Test [8] concerns Rattus norvegicus. The description is as §2. The format is functional. On the set-up: scale not given: the % may be the effect or the level left. In outline: as §3
The test system of test [9] is Rattus norvegicus. The description is as §4. On the set-up: scale not given: the % may be the effect or the level left. Conditions: dose 0.1 mg/kg.

The record followed here is ChEMBL document CHEMBL1136468, “B-ring unsaturated estrogens: biological evaluation of 17alpha-Dihydroequilein and novel B-Nor-6-thiaequilenins as tissue selective estrogens” (Bioorg Med Chem Lett, 2003).

As a reminder, the Ki is the dissociation constant of the complex between target and ligand, obtained from inhibition or displacement. In general, ED50 refers to the dose that gives a 50% effect, or the effect in half of the subjects.

Sequence of Estrogen receptor beta (Q92731 whole entry): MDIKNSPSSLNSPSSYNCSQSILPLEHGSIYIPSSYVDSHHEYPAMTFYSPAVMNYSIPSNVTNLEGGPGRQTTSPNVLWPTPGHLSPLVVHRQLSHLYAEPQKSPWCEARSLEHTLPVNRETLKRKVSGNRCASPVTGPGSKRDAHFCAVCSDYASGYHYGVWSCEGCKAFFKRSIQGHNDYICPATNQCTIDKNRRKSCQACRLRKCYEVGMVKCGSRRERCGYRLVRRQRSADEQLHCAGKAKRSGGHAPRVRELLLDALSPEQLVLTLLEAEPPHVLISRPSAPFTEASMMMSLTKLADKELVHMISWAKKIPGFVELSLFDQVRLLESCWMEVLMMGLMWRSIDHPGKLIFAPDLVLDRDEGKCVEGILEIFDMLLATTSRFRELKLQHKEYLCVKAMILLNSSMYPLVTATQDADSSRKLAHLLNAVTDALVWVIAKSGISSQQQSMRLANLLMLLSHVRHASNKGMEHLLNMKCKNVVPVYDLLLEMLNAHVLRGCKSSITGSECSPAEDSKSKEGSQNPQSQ

As to `C[C@]12CCc3c(sc4cc(O)ccc34)[C@H]1CC[C@@H]2O`, the Ki at Estrogen receptor was determined as 10 nM; on Estrogen receptor beta, 47 nM.

Consider `C[C@]12CCc3c(ccc4cc(O)ccc34)[C@@H]1CC[C@H]2O`, for which the Protection in the test on Rattus norvegicus [1] came to 119%; in the test on Rattus norvegicus [3], 59.5%; in the test with Rattus norvegicus [4], 26.5%; in the test with Rattus norvegicus [7] it was 6.1%. In the test filed under Rattus norvegicus [2], this compound had an ED50 of under 0.1 mg/kg. For the same compound, the figures for the Decrease in the test on Rattus norvegicus [5] and in the test with Rattus norvegicus [6] were 93.8% and 66.3%, respectively. In the test on Rattus norvegicus [8], this compound registered an Activity of 93.8%. On Estrogen receptor beta, this compound returned an inhibitory constant (Ki) of 24 nM.

Regarding `C[C@]12CCc3c(sc4cc(O)ccc34)[C@@H]1CC[C@@H]2O`, the inhibition constant (Ki) on Estrogen receptor turned out to be 4 nM; at Estrogen receptor beta, 11 nM.

Take `C[C@]12CCc3c(sc4cc(O)ccc34)[C@@H]1CC[C@H]2O`: the values for the Ki at Estrogen receptor and on Estrogen receptor beta were 23 nM and 73 nM, respectively.

For the compound `C[C@@]12CCc3c(sc4cc(O)ccc34)[C@@H]1CC[C@H]2O`, the Ki at Estrogen receptor is 24 nM; on Estrogen receptor beta, 120 nM.

As for `C[C@@]12CCc3c(sc4cc(O)ccc34)[C@H]1CC[C@H]2O`, the Ki came to 13 nM at Estrogen receptor and 17 nM at Estrogen receptor beta.

For the compound `C#C[C@]1(O)CC[C@H]2[C@@H]3CCc4cc(O)ccc4[C@H]3CC[C@@]21C` [ETHINYL ESTRADIOL], the Activity in the test on Rattus norvegicus [9] turned out to be 83.3%. Also, the Decrease in the test on Rattus norvegicus [6] turned out to be 83.3%.
